Experimental data published in the array DNA melting data of Ke et al. (doi:10.1101/2024.01.08.574731).

How the values were obtained:
[1] = melting temperature; fluorescence melt of hairpins on a sequencing array, two-state fit, raised by 9.35 °C to match UV melts; settings: sodium 0.088 M
Procedure, shortened: (§1)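 Cy3 signals were normalised both to pre-quench Cy3 and to control constructs. They came from library hairpins carrying annealed Cy3 and quencher oligos on a sequenced MiSeq flow cell, imaged in 50 mM Na-HEPES pH 8.0, 25 mM NaCl, in 2.5 °C steps up to 60 °C. Bootstrapped two-state fits gave melting temperature and folding enthalpy, and four replicates were combined by inverse variance. Fitted temperatures were then raised by 9.35 °C to match UV melts.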

[2] = folding enthalpy; higher = less favourable; fluorescence melt of hairpins on a sequencing array, two-state fit; settings: sodium 0.088 M
Procedure, shortened: as §1

Sequence | Tm [1] [°C] | folding enthalpy [2] [kcal/mol]
GAATTGCGAAAGCACTTC (((.(((....))).))) | 40.7 | -21.1
GAATTGCGAAAGCATTC (((.(((....)))))) | 36.1 | -13.6
GAATTGCGAAAGCATTTC (((.(((....))).))) | 44.8 | -21.7
GAATTGGGAAACCGATTC ((((.((....)).)))) | 43.4 | -36.4
GAATTTGGAAACAAATCC (.(((((....))))).) | 29.2 | -13.9
GACAAACGAAAGTTGTC (((.(((....)))))) | 48.2 | -29.1
GACAAAGAAATTTGTC ((((((....)))))) | 43.4 | -27.6
GACAACCGAAAGGTCGTC (((.(((....))).))) | 49.5 | -38.6
GACAACCGAAAGGTGTC (((.(((....)))))) | 53.9 | -24.8
GACAACGAAAGTTACGTC ((((((....)))..))) | 30.6 | -12.5
GACAACGAAAGTTAGGTC ((((((....)))..))) | 33.7 | -14.6
GACAACGAAAGTTATGTC ((((((....)))..))) | 32.3 | -17.8
GACAACGAAAGTTTGTC ((((((....))).))) | 47.3 | -27.6
GACAAGGAAACTTGTC ((((((....)))))) | 51.8 | -43.8
GACAATACGAAAGTAGTC (((..(((....)))))) | 30.3 | -16.4
GACACACGAAAGTGAGTC (((.(((....))).))) | 56.1 | -31
GACACAGGAAACTGTATC ((.((((....)))).)) | 28.3 | -14.1
GACACCCCGAAAGGGGTC (((..(((....)))))) | 37.7 | -6.64
GACACCCGAAAGGGGTC (((.(((....)))))) | 54.8 | -18.5
GACACCGAAAGGTATGTC ((((((....)))..))) | 39.2 | -19.6
GACACCGAAAGGTTCGTC ((((((....)))..))) | 41.2 | -20.4
GACACCGGAAACGGCATC ((..(((....)))..)) | 25.4 | -9.17
GACACCGGAAACGGTACC (..((((....))))..) | 24.2 | -10.5
